Data set [1] is described as follows: melting temperature; fluorescence melt of hairpins on a sequencing array, two-state fit, raised by 9.35 °C to match UV melts. The following applies: sodium 0.088 M. The method, boiled down: (§1)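 Bootstrapped two-state fits yielded melting temperature and folding enthalpy for library hairpins. Cy3 fluorescence, with annealed Cy3 and quencher oligos, was imaged on a sequenced MiSeq flow cell in 50 mM Na-HEPES pH 8.0, 25 mM NaCl in 2.5 °C steps up to 60 °C, and normalised to pre-quench Cy3 and to control constructs. Four replicates were combined by inverse variance, and fitted temperatures were raised by 9.35 °C to match UV melts.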

A short description of data set [2]: folding enthalpy; higher = less favourable; fluorescence melt of hairpins on a sequencing array, two-state fit. Particulars: sodium 0.088 M. The method, boiled down: as §1

Consider GATCGAGATTTCGATC ((((((....)))))), for which, in data set [1], the Tm was found to be 51.8 °C. In addition, the folding enthalpy in data set [2] was -46.7 kcal/mol.
As for GATCGAGCACTCGATC ((((((....)))))), the Tm in data set [1] came out at 57.6 °C. Moreover, the folding enthalpy in data set [2] was -42.9 kcal/mol.
Turning to GATCGAGCATCGATC ((((((...)))))), in data set [1], the Tm turned out to be 58.7 °C. Also, in data set [2], the folding enthalpy was -41.3 kcal/mol.
On to GATCGAGCCATCGATC ((((((....)))))), for which, in data set [1], the Tm was found to be 59.2 °C. In data set [2], the folding enthalpy is -39.7 kcal/mol.
For GATCGAGCCTCGATC ((((((...)))))), in data set [1], the Tm stood at 52.8 °C. Further, the folding enthalpy in data set [2] was -34.9 kcal/mol.
The matching figures for GATCGAGCCTTCGATC ((((((....)))))): 56.4 °C and -39.5 kcal/mol.
For GATCGAGCGCTCGATC ((((((....)))))) the same measures were 62.2 °C and -44 kcal/mol.
Take GATCGAGCTGTCGATC ((((((....)))))): the Tm in data set [1] was found to be 51.3 °C. For the same sequence, in data set [2], the folding enthalpy was -38.6 kcal/mol.
On to GATCGAGGAAACTCAATC (((.(((....))).))), for which the Tm in data set [1] was 25.9 °C. Moreover, the folding enthalpy in data set [2] was -10.2 kcal/mol.
For the sequence GATCGAGGAAACTCGACC (.(((((....))))).), the Tm in data set [1] turned out to be 41.4 °C. Moreover, the folding enthalpy in data set [2] was -14.8 kcal/mol.
On to GATCGAGGAAACTTGGTC ((.(.((....)).).)), for which the Tm in data set [1] came to 22.6 °C. Besides, the folding enthalpy in data set [2] was -8.03 kcal/mol.
For GATCGAGGATTCGATC ((((((....)))))) the same measures were 57.9 °C and -36.8 kcal/mol.
On to GATCGAGTAATCGATC ((((((....)))))), for which, in data set [1], the Tm was determined as 57.4 °C. Besides, the folding enthalpy in data set [2] is -39 kcal/mol.
In the case of GATCGAGTCTTCGATC ((((((....)))))), in data set [1], the Tm was 58.4 °C. In addition, the folding enthalpy in data set [2] was -37.6 kcal/mol.
For GATCGATAATCGATC ((((((...)))))), the Tm in data set [1] was 49.5 °C. The folding enthalpy in data set [2] was -37.7 kcal/mol.
Take GATCGATAGGTCGATC ((((((....)))))): in data set [1], the Tm was found to be 53 °C. Besides, in data set [2], the folding enthalpy was -42.2 kcal/mol.
As to GATCGATATATCGATC ((((((....)))))), in data set [1], the Tm turned out to be 56 °C. Moreover, the folding enthalpy in data set [2] is -41 kcal/mol.
As for GATCGATCAATCGATC ((((((....)))))), in data set [1], the Tm stood at 53.8 °C. The folding enthalpy in data set [2] is -40.9 kcal/mol.
As to GATCGATCATTCGATC ((((((....)))))), the Tm in data set [1] was determined as 53.7 °C. Moreover, the folding enthalpy in data set [2] was -39.5 kcal/mol.
GATCGATCCTCGATC ((((((...)))))): the Tm in data set [1] turned out to be 52.1 °C. For the same sequence, the folding enthalpy in data set [2] was -40.4 kcal/mol.
For GATCGATCTTCGATC ((((((...)))))) the same measures were 52.5 °C and -33.6 kcal/mol.
GATCGATGATTCGATC ((((((....)))))): the Tm in data set [1] amounted to 53.2 °C. Moreover, the folding enthalpy in data set [2] is -36.4 kcal/mol.
Take GATCGATGCGTCGATC ((((((....)))))): the Tm in data set [1] was 57 °C. Moreover, the folding enthalpy in data set [2] was -43.7 kcal/mol.
As for GATCGATGGGTCGATC ((((((....)))))), in data set [1], the Tm turned out to be 57.5 °C. Further, the folding enthalpy in data set [2] is -39.7 kcal/mol.
The matching figures for GATCGATGGTCGATC ((((((...)))))): 50.6 °C and -29.4 kcal/mol.
For GATCGATGGTTCGATC ((((((....)))))) the same measures were 51.2 °C and -43 kcal/mol.
For the sequence GATCGATGTATCGATC ((((((....)))))), the Tm in data set [1] amounted to 58.4 °C. For the same sequence, the folding enthalpy in data set [2] was -40.9 kcal/mol.
Turning to GATCGATTATTCGATC ((((((....)))))), the Tm in data set [1] was 54.2 °C. Moreover, the folding enthalpy in data set [2] was -42.7 kcal/mol.
The matching figures for GATCGATTCATCGATC ((((((....)))))): 59.3 °C and -39.9 kcal/mol.
GATCGATTGATCGATC ((((((....)))))): the Tm in data set [1] stood at 54.8 °C. Further, the folding enthalpy in data set [2] was -45.5 kcal/mol.
For the sequence GATCGCAAACGCGATC ((((((....)))))), the Tm in data set [1] worked out at 64.8 °C. The folding enthalpy in data set [2] is -42.1 kcal/mol.
On to GATCGCAATGGCGATC ((((((....)))))), for which the Tm in data set [1] was 67.4 °C. In addition, in data set [2], the folding enthalpy was -35.6 kcal/mol.
With GATCGCACGGCGATC ((((((...)))))), in data set [1], the Tm came to 69.3 °C. The folding enthalpy in data set [2] is -33 kcal/mol.
The matching figures for GATCGCACTGGCGATC ((((((....)))))): 68.2 °C and -34 kcal/mol.
On to GATCGCAGACGCGATC ((((((....)))))), for which, in data set [1], the Tm was 67.8 °C. The folding enthalpy in data set [2] is -30.9 kcal/mol.
For GATCGCAGGAGCGATC ((((((....)))))), in data set [1], the Tm was 68.3 °C. Further, in data set [2], the folding enthalpy is -26.6 kcal/mol.
In the case of GATCGCATATGCGATC ((((((....)))))), the Tm in data set [1] stood at 68.8 °C. In addition, in data set [2], the folding enthalpy was -33.8 kcal/mol.
On to GATCGCATCCGCGATC ((((((....)))))), for which the Tm in data set [1] was found to be 68.7 °C. In addition, the folding enthalpy in data set [2] was -33.4 kcal/mol.
Regarding GATCGCCACTGCGATC ((((((....)))))), the Tm in data set [1] came to 65.3 °C. Moreover, in data set [2], the folding enthalpy is -42.9 kcal/mol.
For the sequence GATCGCCCAGCGATC ((((((...)))))), the Tm in data set [1] stood at 67.4 °C. The folding enthalpy in data set [2] is -32.1 kcal/mol.
Regarding GATCGCCCGCGCGATC ((((((....)))))), the Tm in data set [1] was determined as 66.3 °C. Moreover, the folding enthalpy in data set [2] is -30.6 kcal/mol.
For GATCGCCCTCGCGATC ((((((....)))))), the Tm in data set [1] is 67.5 °C. The folding enthalpy in data set [2] was -27.9 kcal/mol.
For GATCGCCGAAAGGCATC (((.(((....)))))) the same measures were 37.6 °C and -9.53 kcal/mol.
As to GATCGCCGACGCGATC ((((((....)))))), the Tm in data set [1] came to 66.5 °C. In data set [2], the folding enthalpy is -35.7 kcal/mol.
With GATCGCCTAAGCGATC ((((((....)))))), the Tm in data set [1] came to 68 °C. In addition, the folding enthalpy in data set [2] was -40.8 kcal/mol.
Turning to GATCGCCTCCGCGATC ((((((....)))))), the Tm in data set [1] amounted to 63.9 °C. Also, the folding enthalpy in data set [2] was -44.6 kcal/mol.
In the case of GATCGCCTGAGCGATC ((((((....)))))), the Tm in data set [1] came out at 68.7 °C. The folding enthalpy in data set [2] is -29.1 kcal/mol.
Consider GATCGCGAAAGCGCGATC ((((((....)))..))), for which the Tm in data set [1] was 64.1 °C. In data set [2], the folding enthalpy was -30.8 kcal/mol.
As to GATCGCGAAAGCGGATC ((((((....))).))), the Tm in data set [1] was 57 °C. Also, the folding enthalpy in data set [2] was -16.4 kcal/mol.
The matching figures for GATCGCGAAAGCGTGATC ((((((....)))..))): 42.8 °C and -14.3 kcal/mol.
The matching figures for GATCGCGCCGGCGATC ((((((....)))))): 68.2 °C and -25.3 kcal/mol.
Turning to GATCGCGTGGGCGATC ((((((....)))))), the Tm in data set [1] stood at 68.2 °C. For the same sequence, in data set [2], the folding enthalpy is -30.8 kcal/mol.
With GATCGCTAAGCGATC ((((((...)))))), the Tm in data set [1] was determined as 67.9 °C. In addition, the folding enthalpy in data set [2] is -33.5 kcal/mol.
For GATCGCTACGGCGATC ((((((....)))))), the Tm in data set [1] came to 67.8 °C. Also, the folding enthalpy in data set [2] is -40.5 kcal/mol.
For GATCGCTAGCGCGATC ((((((....)))))) the same measures were 66.5 °C and -34 kcal/mol.
The matching figures for GATCGCTATCGCGATC ((((((....)))))): 67.1 °C and -36.9 kcal/mol.
For GATCGCTCATGCGATC ((((((....)))))), the Tm in data set [1] was 67.8 °C. The folding enthalpy in data set [2] was -40.2 kcal/mol.
For GATCGCTCTGGCGATC ((((((....)))))) the same measures were 69.1 °C and -37.7 kcal/mol.
Take GATCGCTGAGCGATC ((((((...)))))): the Tm in data set [1] is 69 °C. The folding enthalpy in data set [2] is -31 kcal/mol.
Regarding GATCGCTTAGGCGATC ((((((....)))))), in data set [1], the Tm is 68.6 °C. In addition, the folding enthalpy in data set [2] was -32.1 kcal/mol.
For GATCGGAAGCCGATC ((((((...)))))), the Tm in data set [1] was determined as 55 °C. Also, the folding enthalpy in data set [2] is -34.7 kcal/mol.
As to GATCGGAATACCGATC ((((((....)))))), the Tm in data set [1] turned out to be 56.6 °C. Also, the folding enthalpy in data set [2] was -33.1 kcal/mol.
The matching figures for GATCGGAATCCGATC ((((((...)))))): 53.5 °C and -34.8 kcal/mol.
GATCGGAATGCCGATC ((((((....)))))): the Tm in data set [1] came out at 54.9 °C. In data set [2], the folding enthalpy was -33.7 kcal/mol.
As to GATCGGACCCCGATC ((((((...)))))), in data set [1], the Tm came out at 54.1 °C. In data set [2], the folding enthalpy is -39.4 kcal/mol.
Regarding GATCGGAGACCCGATC ((((((....)))))), the Tm in data set [1] was found to be 53 °C. The folding enthalpy in data set [2] was -36.6 kcal/mol.
For GATCGGAGAGCCGATC ((((((....)))))), the Tm in data set [1] amounted to 54.8 °C. For the same sequence, the folding enthalpy in data set [2] is -30.3 kcal/mol.
For the sequence GATCGGAGCCCCGATC ((((((....)))))), the Tm in data set [1] came to 54.7 °C. Further, the folding enthalpy in data set [2] is -32.6 kcal/mol.
For GATCGGAGCGCCGATC ((((((....)))))) the same measures were 55 °C and -31.4 kcal/mol.
For GATCGGAGTACCGATC ((((((....)))))), the Tm in data set [1] came out at 57.5 °C. Besides, in data set [2], the folding enthalpy was -37.9 kcal/mol.
Consider GATCGGATACCGATC ((((((...)))))), for which, in data set [1], the Tm was 56.6 °C. Also, the folding enthalpy in data set [2] is -36.4 kcal/mol.
Turning to GATCGGATGCCGATC ((((((...)))))), the Tm in data set [1] worked out at 63 °C. Moreover, the folding enthalpy in data set [2] is -19 kcal/mol.
Regarding GATCGGATGGCCGATC ((((((....)))))), the Tm in data set [1] is 56.1 °C. In data set [2], the folding enthalpy is -29.9 kcal/mol.
On to GATCGGATTGCCGATC ((((((....)))))), for which, in data set [1], the Tm was found to be 55 °C. In data set [2], the folding enthalpy was -28.7 kcal/mol.
The matching figures for GATCGGCAGGCCGATC ((((((....)))))): 66.8 °C and -34.9 kcal/mol.
In the case of GATCGGCCAACCGATC ((((((....)))))), the Tm in data set [1] is 55.8 °C. Also, the folding enthalpy in data set [2] was -38.4 kcal/mol.

Values taken from the array DNA melting data of Ke et al. (doi:10.1101/2024.01.08.574731).
